Calls of active or inactive are those of the source. The calls are words filed in the database; no cut-off is given here.

Assay [1] has as its system LNCaP. The assay can be described thus: Antiproliferative activity against human LNCAP cells after 24 to 48 hrs by MTT assay. It is filed as functional. The settings on record: read-out: LD50 (the source's name). The method in brief: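 LNCaP cells were grown in RPMI1640 with 10% FBS at 37 °C under 5% CO2, and 2 × 10^4 cells/well were seeded the day before treatment. Cells were exposed to 10 or 20 compound for 24 and 48 h. MTT (5 mg/ml) was then added for 1 h, cells were lysed, and A595 was read. Viable cells were expressed as % of DMSO-treated control, mean of ≥3 independent experiments.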
(In general: Tetrazolium assays rely on reduction of a dye to a coloured formazan, in cell work by metabolically active cells.)

Assay [2] deals with LNCaP. Briefly: Antiproliferative activity against human LNCAP cells after 24 by MTT assay. To be noted: read-out: LD50 (the source's name). It is filed as functional. The method in brief: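 LNCaP cells were grown in RPMI1640 with 10% FBS at 37 °C under 5% CO2, and 2 × 10^4 cells/well were seeded the day before. Cells were treated with 3–10 µM for 24 h. MTT (5 mg/ml) was then added for 1 h, cells were lysed, and absorbance was read at 595 nm. Viability was expressed as % of DMSO control. LD50 was calculated by curve fitting, mean of ≥3 independent experiments.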

In assay [3] the test system is LNCaP. The assay can be described thus: Induction of apoptosis in human LNCAP cells assessed as PARP cleavage at 10 uM after 24 hrs by Western blot analysis. It is filed as functional, cell-based. Summed up:
(§1)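 LNCaP cells treated 24 h at 10 or 20 µM, then lysed in RIPA buffer with protease inhibitors and protein measured by Bradford. Extracts (150 µg) run on 7.5% SDS-PAGE and tank-blotted to PVDF. Probed overnight at 4 °C with polyclonal rabbit anti-PARP (1:1000), detected with peroxidase anti-rabbit and chemiluminescence. Full-length and 85 kDa fragment scored.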
Background: In western blotting, separated proteins are transferred to a membrane and probed.

For assay [4], the system named is LNCaP. The assay can be described thus: Induction of apoptosis in human LNCAP cells assessed as PARP cleavage at 20 uM after 24 hrs by Western blot analysis. It is filed as functional, cell-based. The method in brief:
as §1

Assay [5] deals with LNCaP. Briefly: Induction of apoptosis in human LNCAP cells assessed as PARP cleavage after 24 hrs by Western blot analysis. The assay is classed as functional, cell-based. Summed up: as §1
Assay [6] concerns LNCaP. The assay can be described thus: Antiproliferative activity against human LNCAP cells assessed as decrease in cell viability at 10 uM after 48 hrs by MTT assay. The assay is classed as functional. The method in brief: (§2)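 LNCaP cells grown in RPMI1640 with 10% FBS at 37 °C, 5% CO2. Seeded at 2 × 10^4 cells/500 µl in 24-well plates the day before treatment, then exposed to 10 or 20 µM for 24 or 48 h. MTT was added for a further 1 h, cells lysed and A595 read. Viability given as % of DMSO-treated control. Mean of at least three independent experiments.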

For assay [7], the system named is LNCaP. Briefly: Antiproliferative activity against human LNCAP cells assessed as decrease in cell viability at 20 uM after 48 hrs by MTT assay. The assay is classed as functional. The method in brief: as §2
A short description of assay [8]: Inhibition of rat liver CK2 using RRRADDSDDDDD as substrate.
Assay [9] has as its system LNCaP. Briefly: Antiproliferative activity against human LNCAP cells assessed as decrease in cell viability at 10 to 20 uM after 24 to 48 hrs by MTT assay. It is filed as functional, cell-based. Summed up:
as §2

Assay [10] can be described thus: Inhibition of CK2.

Take `NCCNc1nc2c(Br)c(Br)c(Br)c(Br)c2[nH]1`: the CC50 in [1] was below 10 µM; in [2] it was 7.22 µM. Besides, the result in [3] and in [4] was Active. Moreover, the Activity result in [5] is “Dose-dependent effect”.

Turning to `Brc1c(Br)c(Br)c2[nH]cnc2c1Br`, the Activity in assay [6] and in [7] was 20% each time. Moreover, the outcome in assay [4] was Active.

For `CN(C)CCNc1nc2c(Br)c(Br)c(Br)c(Br)c2[nH]1`, in assay [8], the Ki – broadly, the equilibrium dissociation constant of an inhibitor or competing ligand from its target – amounted to 0.16 µM. The CC50 is below 10 µM in assay [1] and 9.37 µM in [2]. Besides, the result in [4] was Active.

Take `NCCCNc1nc2c(Br)c(Br)c(Br)c(Br)c2[nH]1`: in assay [1], the CC50 was below 10 µM. Further, in [4], the outcome was Active.

As for `O=C(O)CCCSc1nc2c(Br)c(Br)c(Br)c(Br)c2[nH]1`, the outcome in assay [9] and in [3] was inactive. Also, half-maximal inhibition in assay [10] (IC50) required 0.27 µM.

Turning to `Cn1c(NCCN)nc2c(I)c(I)c(I)c(I)c21`, the CC50 in [1] was below 10 µM; in [2], 4.75 µM. Moreover, the result in assay [3] and in assay [4] was inactive.

On to `CN(C)c1nc2c(Br)c(Br)c(Br)c(Br)c2n1CC(=O)O`, for which the outcome in assay [9] and in assay [3] was inactive. This compound came in with a Ki in assay [8] of 0.25 µM. In assay [10], the IC50 – broadly, the point on the concentration scale where inhibition reaches its midpoint – turned out to be 0.27 µM.

`CN(C)CCNc1nc2c(I)c(I)c(I)c(I)c2[nH]1`: the values for the CC50 in assay [1] and in [2] were below 10 µM and 7.37 µM, respectively. Besides, the outcome in assay [4] was Active.

In the case of `NCCNc1nc2c(I)c(I)c(I)c(I)c2[nH]1`, the CC50 in assay [1] was below 10 µM. In addition, in assay [4], the outcome was Active.

With `Cn1c(NCCN)nc2c(Br)c(Br)c(Br)c(Br)c21`, the CC50 in [1] is below 10 µM. Besides, the result in assay [3] and in assay [4] was inactive.

In the case of `Ic1c(I)c(I)c2[nH]cnc2c1I`, the Activity in assay [6] and in assay [7] was 20% throughout. Also, the result in assay [4] was Active.

For `NCCCCNc1nc2c(Br)c(Br)c(Br)c(Br)c2[nH]1`, the Activity in [6] and in [7] was 20% throughout. In addition, the CC50 in [1] is below 10 µM. Further, the result in [3] and in [4] was inactive.

With `CN(C)c1nc2c(Br)c(Br)c(Br)c(Br)c2[nH]1`, the Ki in assay [10] turned out to be 0.04 µM.

For the origin of these results see ChEMBL document CHEMBL2157902, “Modified tetrahalogenated benzimidazoles with CK2 inhibitory activity are active against human prostate cancer cells LNCaP in vitro” (Bioorg Med Chem, 2012).
